This is a sample that favours compounds with a hit; in the whole collection about 1.8% have one here.
CHRM4 PAM – human M4 muscarinic receptor positive allosteric modulators, primary screen, CHO-K1 cells, Fluo-8 calcium fluorescence | activation, % at 3 µM | Muscarinic acetylcholine receptor M4 (Homo sapiens), P08173 | 360,000 compounds, 0.4% hits | CHO-K1 hM4/Gqi5, ACh EC20; 0% = ACh EC20, 100% = maximal ACh;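 active means activation above its plate's cutoff, the mean activation of sample wells plus 3 SD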
M5 ag – human M5 muscarinic receptor agonists, primary screen, CHO-K1 cells, Fluo-8 calcium fluorescence | 360,000 compounds, 0.19% hits | CHO-K1 hM5 cells; 0% DMSO wells, 100% maximal acetylcholine response | activation, % at 3 µM | Muscarinic acetylcholine receptor M5 (Homo sapiens), P08912;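 active means activation above the run's mean over test compounds plus 3 SD, cut at about 23% in these data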;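 further: signal is peak over basal fluorescence ratio across the kinetic read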
Target sequence (P08912 whole entry, looked up): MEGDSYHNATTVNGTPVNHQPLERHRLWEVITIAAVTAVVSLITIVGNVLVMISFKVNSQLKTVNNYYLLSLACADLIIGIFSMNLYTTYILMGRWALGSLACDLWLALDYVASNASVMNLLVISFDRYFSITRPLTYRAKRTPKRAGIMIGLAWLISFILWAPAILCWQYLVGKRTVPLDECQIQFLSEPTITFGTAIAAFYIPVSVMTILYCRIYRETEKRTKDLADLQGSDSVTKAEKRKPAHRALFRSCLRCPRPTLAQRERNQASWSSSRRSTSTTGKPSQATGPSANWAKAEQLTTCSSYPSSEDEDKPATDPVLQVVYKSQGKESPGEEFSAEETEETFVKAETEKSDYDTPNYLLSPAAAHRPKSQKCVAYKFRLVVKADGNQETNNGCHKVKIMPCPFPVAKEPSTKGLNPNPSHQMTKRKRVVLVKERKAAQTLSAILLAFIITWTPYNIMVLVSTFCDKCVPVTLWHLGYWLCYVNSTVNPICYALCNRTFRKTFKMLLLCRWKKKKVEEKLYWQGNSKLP
M5 PAM – human M5 muscarinic receptor positive allosteric modulators, primary screen, CHO-K1 cells, Fluo-8 calcium fluorescence. Muscarinic acetylcholine receptor M5 (Homo sapiens), P08912. CHO-K1 hM5, ACh EC20 PAM; 0% = ACh EC20, 100% = ACh EC100. activation, % at 3 µM. 360,000 compounds, 0.3% hits. AID 624038, 2012;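 active means activation above the run cutoff, the mean activation of all test compounds plus 3 SD, cut at about 18% in these data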
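System: CHO-K1 cell line with stable human muscarinic M5 receptor expression | Also added: EC20 acetylcholine as agonist stimulus | Compound: One concentration, 3 µM final (nominal) | Timing: Fluo-8 loading 80 min at 37 °C plus 30 min room temperature | Measured by: Fluo-8 calcium dye fluorescence, kinetic read | Read-out basis: % activation, ACh-normalized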
CHRM4 agonist – human M4 muscarinic receptor agonists, primary screen, CHO-K1 cells, Fluo-8 calcium fluorescence | CHO-K1 hM4/Gqi5; vehicle 0%, full acetylcholine response 100% | 360,000 compounds, 0.14% hits | activation, % at 3 µM;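 active means activation above the run mean over all test wells plus 3 SD, cut at about 32% in these data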;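 further: peak over basal fluorescence ratio per well then scaled between controls; 0% = DMSO wells and 100% = acetylcholine at EC100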
CHRM4 antagonist – human M4 muscarinic receptor antagonists, primary screen, CHO cells, Fluo-8 calcium fluorescence; 360,000 compounds, 0.73% hits; AID 624125, 2012; CHO-hM4 cells, ACh EC80; inhibition, % at 3 µM; Muscarinic acetylcholine receptor M4 (Homo sapiens), P08173;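 active means inhibition above its plate's cutoff, the mean inhibition of sample wells plus 3 SD, cut at about 27% in these data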;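 further: 0% = acetylcholine EC80 with DMSO and 100% = DMSO without agonist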
M5 antag – human M5 muscarinic receptor antagonists, primary screen, CHO cells, Fluo-8 calcium fluorescence. Muscarinic acetylcholine receptor M5 (Homo sapiens), P08912. CHO-hM5 cells, ACh EC80. inhibition, % at 3 µM. 360,000 compounds, 0.59% hits. AID 624040, 2012;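 active means inhibition above a per-plate cutoff, the mean of that plate's test compounds plus 3 SD, cut at about 27% in these data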;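 further: 0% = acetylcholine EC80 with DMSO and 100% = DMSO without agonist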
The depositor's hits bear a star; ! = not active in a repeat.

SMILES	CHRM4 PAM	M5 ag	M5 PAM	CHRM4 agonist	CHRM4 antagonist	M5 antag
Cc1cccc(C(=O)O/N=C(\N)c2cccc([N+](=O)[O-])c2)c1	9	0	4	0	11	-9
NS(=O)(=O)c1cccc(NC(=O)c2cccs2)c1	2	-3	5	0	-9	-4
Cc1ccc(NC(=O)C[n+]2ccn(C3=C([O-])c4ccccc4C3=O)c2)cc1	-7	-2	-17	15	8	29*
CCCOc1ccc(C(O)(CCC)CCN2CCCCC2)cc1 (stereo unspecified)	-20	-8	-24	3	21	21
COc1cccc(CNC(=O)c2cc(S(=O)(=O)N3CCCC3)cn2C)c1	-1	0	-1	3	-7	6
Cc1nc(N)c(C#N)c(-c2cccnc2)c1C	5	-4	26*	0	-16	-16
O=C(Nc1ccc(Cl)cc1)[C@@H]1[C@@H]2C(=O)N(c3ccc4ccccc4c3)C(=O)[C@@H]2[C@H]2C=CC=NN21	3	-1	32*	0	-8	20
CCCCCC[N+](C)(C)CCSSCC[N+](C)(C)CCCCCC	4	-5	2	0	-5	9
CCCCn1c(N)c(N(CCC(C)C)C(=O)CSc2nc3ccccc3n2C)c(=O)[nH]c1=O	6	-3	21*	1	1	-5
Cc1nc(-c2cccc(NC(=O)C3CCCCC3)c2)cs1	8	-1	26*	3	-16	-29
CCn1c(C)nc2cc(NC(=O)Nc3cccc(C(C)=O)c3)ccc21	-11	1	-11	19	15	18
Cn1cccc1CC(=O)N/N=C\c1c2ccccc2cc2ccccc12	3	-1	1	0	-11	-7
COc1cccc(/C=C/c2nc(C#N)c(NCC(C)C)o2)c1	-6	-13	-11	-1	3	11
N#CC(C#N)=C1C=CC=CN1/C(=C\c1ccco1)C(=O)c1ccccc1	-12	-5	-3	2	30*	10
CCOC(=O)COc1ccccc1/C=C\[N+](=O)[O-]	-9	-1	-3	4	27*	17
CN1CCC(n2[nH]c(-c3ccccc3)c(Cc3ccccc3)c2=O)CC1	-11	-13	-37	2	98*	98*
CC(C)COC(=O)N1CCCCC1c1cc(C(=O)Nc2ccccc2)no1 (stereo unspecified)	-4	-1	1	6	-1	-2
CCn1ccnc1CN(C)C(=O)c1ccc(OC2CCN(CCc3ccccc3)CC2)cc1	-12	-11	-16	1	43*	47*
COc1ccc(-c2cc(C(=O)N3CCN(c4ccccc4)CC3)c3ccccc3n2)cc1	-8	0	-16	11	1	18
Cc1ccc(NC(=O)COC(=O)Cn2ccc(C(F)(F)F)n2)cc1Cl	22*	0	11	0	-20	-16
N#Cc1ccc(NC(=O)C2=COCCO2)cc1	11	2	0	1	-8	-7
O=C(NCc1ccccc1)c1cc(C2CCCCN2C(=O)c2ccccc2)on1 (stereo unspecified)	3	0	-2	1	-8	5
O=C1NC(=S)NC1=Cc1ccccc1O	-20	110*	-27	134*	13	31*
CN(Cc1ccon1)C(=O)c1ccc2nc(Cc3cccc(Cl)c3)oc2c1	2	3	19*	5	-25	-24
Cc1ccc(C)c(N2CCN(C(=O)c3cn(C)c4ccc(S(=O)(=O)N(C)C)cc4c3=O)CC2)c1	-15	-3	-19	1	95*	13
O=[N+]([O-])c1ccc(N=Nc2ccc(O)c3ccccc23)cc1	6	7	-10	3	-6	20
